Assay outcomes as filed in PubChem BioAssay.
Rows were chosen to be rich in hits. Some 2% of all compounds tested hit in one or more screens of this group.
HIF act: HIF pathway transcriptional activators, primary screen, cell-based, U2OS HRE-luciferase, luminescence. U2OS HRE-luciferase reporter; normalized: DMSO 0%, desferrioxamine 100%. activation, % at 7.5 µM (by protocol). hit rate 0.32% among 300,000;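 active means mean activation of at least 10% of the iron chelator positive control signal, with at least half of replicates also reaching 10%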
EBV LMP1 NFkB: EBV LMP1-driven NF-kappaB luciferase reporter inhibitors, primary screen, cell-based, luminescence, single point. LMP1-induced NF-kappaB luciferase reporter cells. AID 504558, 2011. hit rate 0.69% among 350,000. inhibition, % at 12.5 µM; in the data active means inhibition above about 41%;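 further: 0% = neutral control wells and 100% = reference inhibitor control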
NR2E3 ag-1: NR2E3 agonists in two-hybrid cells, primary screen, cell-based, luminescence, CHO-S, Gal4-NCOR/VP16-NR2E3. inhibition of corepressor binding, % at 3.98 µM. Photoreceptor-specific nuclear receptor (Homo sapiens), Q9Y5X4. luciferase. AID 602229, 2012. hit rate 0.35% among 360,000;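 active means inhibition above the mean of all tested compounds plus 3 SD, cut at about 70% in these data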;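 further: 0% = DMSO with NR2E3 transfected cells and 100% = cells lacking NR2E3 construct; higher means lower luciferase signal from less NR2E3 corepressor binding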
Target sequence (Q9Y5X4 whole entry, looked up, the tested form may be a part): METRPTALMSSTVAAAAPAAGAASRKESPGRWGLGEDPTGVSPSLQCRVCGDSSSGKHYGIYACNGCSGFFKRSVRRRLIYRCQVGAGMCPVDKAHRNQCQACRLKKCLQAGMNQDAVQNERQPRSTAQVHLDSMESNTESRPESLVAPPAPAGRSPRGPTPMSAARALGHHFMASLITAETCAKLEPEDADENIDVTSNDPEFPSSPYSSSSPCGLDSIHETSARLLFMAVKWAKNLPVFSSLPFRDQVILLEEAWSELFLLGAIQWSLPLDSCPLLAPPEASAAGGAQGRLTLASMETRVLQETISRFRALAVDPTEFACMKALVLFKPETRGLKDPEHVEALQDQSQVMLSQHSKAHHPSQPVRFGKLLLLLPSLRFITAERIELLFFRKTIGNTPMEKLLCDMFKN
NR2E3 ag-2: inhibitors of NR2E3-RetCOR corepressor binding, primary screen, NR2E3 agonist project, biochemical, TR-FRET, GST-NR2E3, biotin-RetCOR; Photoreceptor-specific nuclear receptor (Homo sapiens), Q9Y5X4; 1536-well; inhibition of corepressor binding, % at 4.78 µM; hit rate 0.12% among 320,000;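 active means percent inhibition above the cutoff of mean plus 3 SD of all tested compounds, set per screening campaign, cut at about 20% in these data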;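 further: 0% = DMSO wells and 100% = biotin wells as full block of FRET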
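System: GST-NR2E3 and biotin-RetCOR proteins; probe or stimulus: 7 nM biotin-RetCOR; doses: compound at 4.8 µM, single dose; schedule: Compound–protein incubation for 5 h at 4 °C; detection: time-resolved FRET; read-out: percent inhibition; controls: biotin wells as high control, 0.6% DMSO wells as low control; format: 1536-well plates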
TROY NFkB inh: inhibitors of TROY-driven NF-kB signaling, primary screen, Q293 LMP1-TROYcd cells, NF-kB luciferase, uHTS. hit rate 0.98% among 360,000. AID 1347056, 2019. Q293 LMP1-TROYcd NF-kB luciferase reporter, 4 h. inhibition, % at 10 µM;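 active means compounds whose plate-normalised and pattern-corrected inhibition of the luciferase reporter signal at the single screening dose is 50% or more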
Numbers without * were called inactive; / = no result given.

SMILES	HIF act	EBV LMP1 NFkB	NR2E3 ag-1	NR2E3 ag-2	TROY NFkB inh
O=C(COc1ccc(NC(=O)c2cccs2)cc1)c1ccc(F)cc1	0.4	-20.1	18.1	-2.1	-30.0
COc1ccccc1NC(=O)CNC(=O)CC12CC3CC(CC(C3)C1)C2	/	-3.7	32.3	/	2.1
Cc1ccnc(NC(=O)c2sc3ccccc3c2Cl)c1	-0.1	61.4*	-159.5	1.0	53.9*
CC(=O)c1cccc(OCCN2C(=O)NC(C)(C)C2=O)c1	-0.6	-2.9	1.3	4.6	58.4*
O=C(CCC1CCCN(Cc2ccc3c(c2)CCO3)C1)NCc1ccc(F)c(F)c1 (stereo not drawn)	-0.1	-4.4	14.7	0.1	1.0
CC(C)N(C(=O)CN1CCN(C(=O)C2COc3ccccc3O2)CC1)C(C)C (stereo not drawn)	/	7.3	5.2	2.0	3.1
c1ccc(-c2cccc(-c3ccccn3)n2)nc1	211.7*	52.9*	-21.0	2.1	-19.4
COc1ccc(C(CNC(=O)CN2C(=O)NC3(CCCC3)C2=O)N(C)C)cc1 (stereo not drawn)	0.5	-14.0	-20.8	1.1	15.1
CCc1ccc(/C=C2/C(=O)NC(=O)N2C(C)=O)cc1	2.9	2.7	-39.9	-7.1	-42.6
O=C(N/N=C/c1ccc(F)cc1)c1ccccc1	3.2	-10.2	-113.4	3.7	-25.9
CCc1ccc(C(=O)NCC2(c3ccccc3)CCOCC2)o1	/	-9.6	-4.1	/	-52.6
O=C(NCCc1c[nH]c2ccccc12)c1ccc(Br)o1	/	-23.0	-47.2	/	-50.5
CCCc1cc(C(=O)Nc2ccc(C(=O)c3ccccc3)cc2)n(C)n1	-0.1	4.7	2.2	-1.8	33.6
CC(C)(C)OC(=O)C[C@@H]1C/C=C\C[C@H](CC(=O)NCCO)C(=O)N2CCC[C@@H]2COC1=O	/	4.3	4.2	/	-2.6
CN(C)c1ccc(/C=C(\Cl)c2nc3ccccc3s2)cc1	/	3.4	31.4	0.8	73.1*
O/N=C1/C2C3CC4C5C3C1C5C1(OCCO1)C42 (stereo not drawn)	60.7*	-5.2	10.5	-0.5	-10.0
CN(CCc1ccccc1)C(=O)c1ccc(NC(=O)Cc2ccc(NC(=O)C3CCCN(S(=O)(=O)c4cccc([N+](=O)[O-])c4)C3)cc2)cc1 (stereo not drawn)	/	2.8	-21.3	/	-0.2
CC(C)(C)c1ccc(-c2n[nH]c(=S)n2Cc2ccccc2)cc1	0.0	-9.1	3.9	1.5	17.7
CCCn1c(SCC(=O)Nc2cccc(S(=O)(=O)NC3=NCCCCC3)c2)nc2ccccc2c1=O	0.0	8.1	7.2	-3.2	57.1*
CN(CC(=O)Nc1ccc(F)c(F)c1F)C(=O)/C=C/c1ccc(Cl)cc1	224.9*	4.9	-12.3	0.1	8.7
O=C(Nc1ccc(Cl)c(Cl)c1)Nc1nccs1	3.6	66.3*	-81.7	6.0	4.6
COCCNC(=O)c1cccc(OC2CCN(C(C)COc3ccccc3)CC2)c1 (stereo not drawn)	-0.1	0.6	20.1	0.1	0.1
O=C(C1=NN[C@@H]2C(=O)N(c3cccc(F)c3)C(=O)[C@H]12)C(c1ccccc1)c1ccccc1	-0.2	4.8	-4.2	-0.3	3.3
N#CC(C#N)=C1C=CC=CN1/C(=C\c1ccco1)C(=O)c1ccc(Br)cc1	/	-21.2	39.5	3.4	77.7*
COc1ccc(C(=O)O/N=C(\N)c2ccccn2)c(OC)c1	-2.2	38.3	-97.0	1.8	73.1*
SMILES	HIF act	EBV LMP1 NFkB	NR2E3 ag-1	NR2E3 ag-2	TROY NFkB inh
CCN(CC)c1ccc(/C=N/NC(=O)c2cccc(S(=O)(=O)N3CCOCC3)c2)c(O)c1	101.9*	55.5*	-40.9	1.2	0.4
CCN1C[C@@H]2[C@@H]3C(=O)N(C)C(=O)[C@@H]3[C@](Cc3ccccc3)(C1=O)N2C(=O)c1ccc(Cl)cc1	/	-2.2	-25.0	/	-1.3
COc1ccc(/C=C(/C(=O)c2cccs2)N2C=CC=CC2=C(C#N)C#N)cc1	1.6	-0.3	-51.9	/	39.7
CC(C)c1ccc(/C=N/Nc2ccc(C(=O)O)cc2)cc1	-3.1	3.5	-0.6	3.0	56.9*
COc1ccc2cc3c(N)nn(C(=O)c4ccccc4Cl)c3nc2c1	3.3	80.0*	-61.5	6.0	49.6
Cc1ccc2oc(/N=C(\N)NC(=O)C3CC3)nc2c1	-2.8	36.1	-134.2	4.0	30.9
COCC(C)OC(=O)c1c(N)n(CC(C)C)c2nc3ccccc3nc12 (stereo not drawn)	0.2	8.7	-17.9	0.5	58.2*
O=C(CN1C(=O)NC(c2ccccc2)(c2ccccc2)C1=O)NCc1ccccc1	/	-2.2	0.7	1.5	1.3
COCC(C)n1c(C)cc(C(=O)COC(=O)c2n[nH]c3ccccc23)c1C (stereo not drawn)	0.0	24.7	-31.7	-3.8	77.8*
CCC(=O)c1ccc(N2CCN(C(=O)c3ccc(Br)cc3)CC2)c(F)c1	86.0*	-1.1	3.7	2.5	5.7
CCC(C)(C)C1CCc2c(sc(NC(=O)c3ccccc3C(=O)O)c2C#N)C1 (stereo not drawn)	-0.9	-7.5	6.9	1.2	71.7*
COCCc1nc2ccc(C(=O)N(C)Cc3cccc(-n4nc(C)cc4C)c3)cc2o1	0.6	-2.1	-24.5	/	60.4*
CC1(C)CC(=O)C=C(NCC(O)c2ccccc2)C1 (stereo not drawn)	-1.0	-1.1	-0.1	2.1	-3.8
CCC(C(=O)Nc1ccc2c(c1)OCCO2)n1c(=O)[nH]c2ccccc2c1=O (stereo not drawn)	-1.5	11.4	30.7	0.1	59.8*
Cc1cccc(N2C(=O)CC(NNc3nc4ccccc4s3)C2=O)c1 (stereo not drawn)	-0.2	0.7	3.0	-1.7	-2.6
CCCS(=O)(=O)N1CCCC(C(=O)NC2CCCC(C)C2C)C1 (stereo not drawn)	-0.2	59.5*	1.2	2.4	5.0
COC(=O)c1ccsc1NC(=O)CCS(=O)(=O)c1ccc(Cl)cc1	-0.4	2.3	19.7	-1.0	30.2
COc1ccccc1OCC(=O)/C=C1/N(C)c2ccccc2C1(C)C	-0.4	23.7	17.7	-1.6	12.9
O=C(c1ccc2c(=O)n(CCc3ccccc3)c(=O)[nH]c2c1)N1CCN(c2ccc(F)cc2)CC1	-0.9	21.2	-11.3	5.1	57.7*
CCc1nnc(NC(=O)CSc2nnc3scc(-c4ccc(C)cc4)n23)s1	-0.2	2.8	-1.8	2.1	2.9
O=C(Nc1nc(-c2ccccn2)cs1)c1ccc(S(=O)(=O)N2CCCCC2)cc1	16.2*	/	/	3.6	/
OCCN(CCO)CC(O)COCCC12CC3CC(CC(C3)C1)C2 (stereo not drawn)	0.1	73.2*	-5.2	-1.5	10.6
COC(=O)Cc1ccc(NC(=S)NCCO)cc1	-0.2	-1.7	23.4	2.2	0.7
Cn1c(C2CCCCC2)nc2ccccc21	-2.3	23.4	3.5	1.8	24.3
COc1ccccc1NC(=O)Nc1ccc(Cl)c(S(=O)(=O)Nc2ccccc2OC)c1	-0.6	6.6	-17.7	4.9	13.3
